Measured values from ChEMBL document CHEMBL1811827, “Novel nonsecosteroidal vitamin D3 carboxylic acid analogs for osteoporosis, and SAR analysis” (Bioorg Med Chem, 2011).

Key:
[1] = target: T1, Vitamin D3 receptor (Homo sapiens) (UniProt P11473); experiment: Agonist activity at human VDR in human MG63 cells assessed as stimulation of osteocalcin production by enzyme immunoassay relative to 1,25(OH)2D3; assay type: functional, cell-based; parameters: concentration or dose not given beside the values; details: MG-63
T1 sequence (whole entry): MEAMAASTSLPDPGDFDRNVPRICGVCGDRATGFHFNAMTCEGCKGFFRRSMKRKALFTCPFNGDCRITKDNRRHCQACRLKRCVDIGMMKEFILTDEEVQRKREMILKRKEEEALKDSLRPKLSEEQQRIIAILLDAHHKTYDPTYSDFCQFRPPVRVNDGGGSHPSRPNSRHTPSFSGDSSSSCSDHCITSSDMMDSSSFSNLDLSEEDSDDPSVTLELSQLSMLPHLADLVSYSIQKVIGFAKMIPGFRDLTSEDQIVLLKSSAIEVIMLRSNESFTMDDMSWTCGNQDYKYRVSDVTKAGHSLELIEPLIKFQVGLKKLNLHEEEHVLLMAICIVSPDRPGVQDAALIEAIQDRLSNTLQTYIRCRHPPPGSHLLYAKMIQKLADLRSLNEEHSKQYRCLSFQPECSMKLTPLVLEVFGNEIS

[2] = target: T1, Vitamin D3 receptor (Homo sapiens); experiment: Agonist activity at human VDR in human MG63 cells assessed as stimulation of VDRE-mediated luciferase reporter gene activity relative to 1,25(OH)2D3; assay type: functional, cell-based; parameters: concentration or dose not given beside the values; details: MG-63
[3] = AUC (infinity) in Sprague-Dawley rat at 100 ug/kg, iv; assay type: ADME, organism-based; parameters: dose 100 ug/kg, time infinity, route intravenous; details: plasma, 0.1 mg/kg
Procedure, shortened: (§1)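 Rats given 100 µg/kg orally or intravenously; F, T1/2, Cmax, AUCinf, MRT and total clearance derived.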

[4] = Oral bioavailability in Sprague-Dawley rat at 100 ug/kg; assay type: ADME, organism-based; details: in vivo, 0.1 mg/kg; procedure, shortened: as §1
[5] = Half life in Sprague-Dawley rat at 100 ug/kg, iv; assay type: ADME, organism-based; details: in vivo, 0.1 mg/kg; procedure, shortened: as §1
Rattus norvegicus [6] = experiment: Toxicity in ovariectomized Sprague-Dawley rat osteoporosis model assessed as induction of hypercalcemia at 2 ug/kg, po administered once daily for 5 times per week; assay type: organism-based; details: in vivo, 0.002 mg/kg
Procedure, shortened: (§2)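 Female Sprague–Dawley rats, 8 weeks old, ovariectomized or sham-operated; from one day post-surgery, OVX groups (n = 8) given 0.22, 0.67 or 2.0 µg/kg orally in MCT vehicle (1 mL/kg), five times per week for 4 weeks. 24 h after last dose, serum calcium by autoanalyzer and distal femur BMD by dual-energy X-ray absorptiometry.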

Rattus norvegicus [7] = experiment: Prevention of bone mineral density loss in ovariectomized Sprague-Dawley rat osteoporosis model administered orally once daily for 5 times per week; assay type: functional, organism-based; procedure, shortened: as §2
Rattus norvegicus [8] = experiment: Toxicity in ovariectomized Sprague-Dawley rat osteoporosis model assessed as induction of hypercalcemia at […], po administered once daily for 5 times per week; assay type: organism-based; details: in vivo
[9] = AUC (infinity) in Sprague-Dawley rat at 100 ug/kg, po; assay type: ADME, organism-based; parameters: dose 100 ug/kg, time infinity, route oral; details: plasma, 0.1 mg/kg; procedure, shortened: as §1
[10] = Half life in Sprague-Dawley rat at 100 ug/kg, po; assay type: ADME, organism-based; details: in vivo, 0.1 mg/kg; procedure, shortened: as §1
Rattus norvegicus [11] = experiment: Toxicity in ovariectomized Sprague-Dawley rat osteoporosis model assessed as body weight loss at 2 ug/kg, po administered once daily for 5 times per week; assay type: organism-based; details: in vivo, 0.002 mg/kg
[12] = Total clearance in Sprague-Dawley rat at 100 ug/kg, iv; assay type: ADME, organism-based; details: in vivo, 0.1 mg/kg; procedure, shortened: as §1
[13] = Total clearance in Sprague-Dawley rat at 100 ug/kg, po; assay type: ADME, organism-based; details: in vivo, 0.1 mg/kg; procedure, shortened: as §1
[14] = Mean residence time in Sprague-Dawley rat at 100 ug/kg, po; assay type: ADME, organism-based; details: in vivo, 0.1 mg/kg; procedure, shortened: as §1
[15] = Mean residence time in Sprague-Dawley rat at 100 ug/kg, iv; assay type: ADME, organism-based; details: in vivo, 0.1 mg/kg; procedure, shortened: as §1
Rattus norvegicus [16] = experiment: Toxicity in ovariectomized Sprague-Dawley rat osteoporosis model assessed as body weight loss at […], po administered once daily for 5 times per week; assay type: organism-based; details: in vivo
[17] = Cmax in Sprague-Dawley rat at 100 ug/kg, po; assay type: ADME, organism-based; parameters: dose 100 ug/kg, route oral; details: in vivo, 0.1 mg/kg; procedure, shortened: as §1

Molecule CCC(CC)(c1ccc(CCC(O)C(C)(C)C)c(C)c1)c1ccc(OCCCCCC(=O)O)c(C)c1 (racemic) has an Activity [1] of 168% and an Activity [2] of 16%.
In the case of CCC(CC)(c1ccc(OCC(O)C(C)(C)C)c(C)c1)c1ccc(OC[C@@H](O)CCC(=O)O)c(C)c1 (mixture of isomers), the AUC(0-inf) [3] is reported as 1150 ng·h/mL, the bioavailability [4] is reported as 13% and the half-life [5] is reported as 636 min. For the same molecule, the Activity (Rattus norvegicus [6]) was “Toxic”, the inhibition (Rattus norvegicus [7]) was “Dose-dependent effect” and the Activity (Rattus norvegicus [8]) was “Non-toxic”. The AUC(0-inf) [9] was 151 ng·h/mL, the half-life [10] was 480 min and the Activity (Rattus norvegicus [11]) was “Toxic”. For the same molecule, the clearance [12] was 1.47 mL/min/kg, the CL/F [13] was 11.5 mL/min/kg and the MRT [14] was 12.3 h. The MRT [15] was 9.2 h, the Activity (Rattus norvegicus [16]) was “Non-toxic” and the Activity [1] was 484%. It also gave a Cmax [17] of 11.6 ng/mL and an Activity [2] of 20%.
With CCC(CC)(c1ccc(OCC(=O)O)c(C)c1)c1ccc(OCC(O)C(C)(C)C)c(C)c1 (racemic) the Activity [1] was less than 13% and the Activity [2] was 1.4%.
CCC(CC)(c1ccc(CCC(O)C(C)(C)C)c(C)c1)c1ccc(OCCCCCCC(=O)O)c(C)c1 (racemic) gave an Activity [1] of 9.3% and an Activity [2] of 2.2%.
In the case of CCC(CC)(c1ccc(CCC(O)C(C)(C)C)c(C)c1)c1ccc(OCCCCC(=O)O)c(C)c1 (racemic), the Activity [1] is reported as 368% and the Activity [2] is reported as 31%.
For CCC(CC)(c1ccc(OCCCCC(=O)O)c(C)c1)c1ccc(OCC(O)C(C)(C)C)c(C)c1 (racemic), the AUC(0-inf) [3] was 32.9 ng·h/mL, the bioavailability [4] was 33% and the half-life [5] was 78 min. The AUC(0-inf) [9] was 10.9 ng·h/mL, the half-life [10] was 186 min and the clearance [12] was 50.9 mL/min/kg. It also gave a CL/F [13] of 156 mL/min/kg, an MRT [14] of 3.8 h and an MRT [15] of 0.5 h. For the same molecule, the Activity [1] was 205%, the Cmax [17] was 3.6 ng/mL and the Activity [2] was 19%.
For CCC(CC)(c1ccc(CCC(O)C(C)(C)C)c(C)c1)c1ccc(OC[C@@H](O)CCC(=O)O)c(C)c1 (mixture of isomers), the Activity [1] was 68% and the Activity [2] was 52%.
For CCC(CC)(c1ccc(OCCC(=O)O)c(C)c1)c1ccc(OCC(O)C(C)(C)C)c(C)c1 (racemic), the Activity [1] was 49% and the Activity [2] was 6.2%.
In the case of CCC(CC)(c1ccc(OCCCC(=O)O)c(C)c1)c1ccc(OCC(O)C(C)(C)C)c(C)c1 (racemic), the Activity [1] is reported as less than 13% and the Activity [2] is reported as 2.6%.
